Reference: PubChem BioAssay
Records with an inconclusive call do not appear. The source made the active and inactive calls.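 The calls were made as follows, unless noted: active = RAM network inhibition above 8.4% in each of two replicates, 3 SD over the compound average; inconclusive = above 8.4% inhibition in only one replicate; inactive = 8.4% inhibition or less in each replicate.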

How the values were obtained:
[1] = S. cerevisiae growth inhibition in permissive medium (OD615), pilot counter-assay for S. cerevisiae lifespan shortening project, permissive growth control (AID 705;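 active = growth inhibition above 25% in both replicates, a cutoff set 3 SD above the mean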); conditions: OD615, 24 h, at 10 µM, hits give high values
Summary of the method: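 System: Engineered DeaD yeast | Buffer or medium: SC raffinose/galactose permissive medium | Incubation: Cells pre-grown 4 h, then 24 h compound exposure, 30 °C humidified | Measured by: Absorbance (optical density) at 615 nm | Read-out: Reduction in yeast growth (OD615)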

[2] = S. cerevisiae growth inhibition in restrictive medium, OD615, pilot screen, restrictive growth control, yeast lifespan reduction project (AID 706;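 active = growth inhibition above a set limit, 3 SD over mean compound inhibition, in both replicates, cut at about 43% in these data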;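 also: modified DeaD lifespan yeast strain shifted to restrictive glucose medium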); conditions: OD615, 48 h, at 10 µM, hits give high values
Summary of the method: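 Material: modified S. cerevisiae; Medium: glucose-based CSMM-D restrictive medium; Compound dosing: one concentration, 10 µM final, 0.25% DMSO; Incubation: 48 h compound exposure at 30 °C; Measured by: OD615.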

[3] = doxorubicin toxicity protection in MRP-1 cells – H69AR cells, CellTiter-Glo, duplicate, MRP-1 activator project, pilot screen (AID 807;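 active = viability increase at or above a cutoff of the median across tested compounds plus 3 SD, cut at about 8.5% in these data, passing the limit was not always enough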;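 also: compound pretreatment 18-22 h then 72 h combined with doxorubicin; 0% = doxorubicin alone and 100% = vehicle without doxorubicin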); conditions: H69AR viability with doxorubicin, CellTiter-Glo luminescence; at 10 µM; hits give high values
[4] = viability of HCT116 without oncogenic beta-catenin – human colon tumor cells, pilot screen (AID 823;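 active = cell viability at or below a set limit in both duplicate runs, the limit being the all-compound median minus 4 SD, cut at about 23% in these data, passing the limit was not always enough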;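 also: 0% = wells killed by 20 µM Hyamine and 100% = untreated DMSO cell wells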); conditions: HCT116 beta-catenin knockout viability, CellTiter-Glo, 60 h; at 10 µM; hits give low values
[5] = viability of PTEN-null HCT116 cells – cell-based, HCT116 clonal line, CellTiter-Glo, pilot screen (AID 824;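 active = viability at or below 27.92% in each of two runs, the all-compound median minus 4 SD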;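 also: 0% = 20 µM Hyamine control and 100% = vehicle cell control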); conditions: HCT116 PTEN-deleted viability, 60 h, at 10 µM, hits give low values
[6] = RAM pathway blockade in budding yeast – dse1pr::URA3 reporter, 5-FOA selection, pilot screen (AID 869;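 active = inhibition over a set limit, the all-compound mean plus 3 SD, in both replicate runs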;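 also: 0% = DMSO wells with no growth and 100% = 10 µM 1-NA-PP1 with full growth; RAM network block rescues cells from 5-FOA so hits raise OD615 growth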); conditions: S. cerevisiae dse1pr::URA3 5-FOA growth, OD615, 2 d; at 10 µM; hits give high values; strain carries analog-sensitive mutant Cbk1 kinase
[7] = RAM signaling pathway blockade in yeast – S. cerevisiae, Pdr1DBD-CYC8 efflux-inhibited sensitized strain, primary screen (AID 1298);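 also: 0% = DMSO untreated cells without growth and 100% = 10 µM 1-NA-PP1 full growth; higher means more yeast growth rescued from 5-FOA killing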; conditions: S. cerevisiae cbk1-as DSE1-URA3 strain, 5-FOA growth OD615, 2 d; at 50 µM; hits give high values

O=C(O)c1ccccc1C(=O)NCC(O)COCC1CC=CCC1 (configuration not stated)
inactive: growth inhibition [1] -14.5% | growth inhibition [2] -16.2% | viability increase [3] -1.89% | viability [4] 101% | viability [5] 100% | inhibition [6] 1.33% | RAM network inhibition [7] 3.55%

CCCOc1ccc2ccccc2c1/C=N/n1c(C)nnc1-n1nc(C)cc1C
active: viability [4] 18.6% | viability [5] 19.6%
inactive: growth inhibition [1] -5.19% | growth inhibition [2] 1.04% | viability increase [3] -4.98% | inhibition [6] -0.29% | RAM network inhibition [7] -2.3%

N#CCCN1CCN(S(=O)(=O)c2ccc(S(=O)(=O)N3CCCC3)cc2)CC1
inactive: growth inhibition [1] 0.995% | growth inhibition [2] 7.04% | viability increase [3] 1.73% | viability [4] 101% | viability [5] 104% | inhibition [6] 1.29% | RAM network inhibition [7] 8.15%

CC(=O)N1CC2(C)CN(C(C)=O)CC(C)(C1)C2=O
inactive: growth inhibition [1] -5.64% | growth inhibition [2] 2.83% | viability increase [3] -0.26% | viability [4] 101% | viability [5] 102% | inhibition [6] 1.9% | RAM network inhibition [7] -0.41%

c1nc(N2CCNCC2)c2sc3nc(N4CCOCC4)c4c(c3c2n1)CCC4
active: viability [4] 2.54% | viability [5] 1.69%
inactive: growth inhibition [1] -0.055% | growth inhibition [2] 6.55% | viability increase [3] -6.75% | inhibition [6] 2.3% | RAM network inhibition [7] 7.31%

Cc1nnc(SCCC(C)C)[nH]c1=O
inactive: growth inhibition [1] -1.1% | growth inhibition [2] 0.225% | viability increase [3] -2.93% | viability [4] 101% | viability [5] 99.7% | inhibition [6] 0.745% | RAM network inhibition [7] 3.25%

CCOC(=O)c1nn(-c2ccccc2)c(=O)c2c(N)scc12
inactive: growth inhibition [1] -4.99% | growth inhibition [2] -1.54% | viability increase [3] -3.93% | viability [4] 102% | viability [5] 107% | inhibition [6] 2.98% | RAM network inhibition [7] 4.03%

Cc1cc(C(=O)OCc2nnc(-c3ccccc3)o2)c(C)n1-c1ccccc1
inactive: growth inhibition [1] -4.06% | growth inhibition [2] -12% | viability increase [3] -1.07% | viability [4] 84.4% | viability [5] 80.6% | inhibition [6] 0.125% | RAM network inhibition [7] 2.44%

COc1ccccc1CNC(=O)CCn1c(=O)oc2ccccc21
inactive: growth inhibition [1] 5.65% | growth inhibition [2] 6.41% | viability increase [3] -3.05% | viability [4] 104% | viability [5] 96.2% | inhibition [6] 2.48% | RAM network inhibition [7] 5.75%

O=C(NC1CCCC1)C(c1ccc(Cl)cc1)N1CCOCC1 (configuration not stated)
inactive: growth inhibition [1] -10.9% | growth inhibition [2] -6.79% | viability increase [3] 1.37% | viability [4] 98.8% | viability [5] 93% | inhibition [6] 1.98% | RAM network inhibition [7] 2.55%

Cc1ccc(CNC(=O)CS(=O)Cc2nc(-c3cccs3)oc2C)cc1 (configuration not stated)
inactive: growth inhibition [1] 13.6% | viability increase [3] -2.97% | viability [4] 90.5% | viability [5] 92.7% | inhibition [6] 1.67% | RAM network inhibition [7] 2.88%
active: growth inhibition [2] 57.4%

CCCn1c(CCC(=O)O)ccc1-c1cccs1
inactive: growth inhibition [1] 5.45% | growth inhibition [2] 7.04% | viability increase [3] -2.75% | viability [4] 93.4% | viability [5] 102% | inhibition [6] 0.78% | RAM network inhibition [7] -0.03%

Cc1ccc2oc(=O)c3cc(C(=O)N4CCN(c5ncccn5)CC4)sc3c2c1
inactive: growth inhibition [1] -7.63% | growth inhibition [2] -1.9% | viability increase [3] -3.11% | viability [4] 107% | viability [5] 98.1% | inhibition [6] 1.62% | RAM network inhibition [7] 2.64%

O=C(Nc1ccc(S(=O)(=O)N2CCCC2)cc1)C1COc2ccccc2O1 (configuration not stated)
inactive: growth inhibition [1] -10.9% | growth inhibition [2] -15.6% | viability increase [3] 0.84% | viability [4] 97.8% | viability [5] 83% | inhibition [6] 1.24% | RAM network inhibition [7] 5.44%

CC(=O)c1ccc(OCC(O)Cn2nnc3ccccc32)cc1 (configuration not stated)
inactive: growth inhibition [1] -15.7% | growth inhibition [2] -1.76% | viability increase [3] 0.2% | viability [4] 87.6% | viability [5] 97.9% | inhibition [6] 0.455% | RAM network inhibition [7] 7.79%

O=C(N[C@@H](Cc1ccccc1)C(=O)O)c1cccnc1
inactive: growth inhibition [1] -5.99% | growth inhibition [2] -10.1% | viability increase [3] 0.01% | viability [4] 96.1% | viability [5] 96.2% | inhibition [6] 2.62% | RAM network inhibition [7] 6.61%
